# High-throughput results as filed in PubChem.
# S1P3 antagonist: S1P3 (human) receptor antagonism; Q99500; CHO S1P3 NFAT-BLA reporter, FRET fluorescence, antagonist mode; inhibition, % at 4.98 µM; 170,000 compounds, 0.27% hits;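 active = inhibition above the plate cutoff, the mean inhibition of test wells on that plate plus 3 SD, cut at about 28% in these data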;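 note: cells challenged with S1P at its EC80 of 0.8 µM; blue over green emission ratio from cleaved BLA substrate after 4 h stimulation; 0% = S1P-stimulated wells and 100% = unstimulated DMSO-only wells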
# Target sequence (Q99500 whole entry, looked up): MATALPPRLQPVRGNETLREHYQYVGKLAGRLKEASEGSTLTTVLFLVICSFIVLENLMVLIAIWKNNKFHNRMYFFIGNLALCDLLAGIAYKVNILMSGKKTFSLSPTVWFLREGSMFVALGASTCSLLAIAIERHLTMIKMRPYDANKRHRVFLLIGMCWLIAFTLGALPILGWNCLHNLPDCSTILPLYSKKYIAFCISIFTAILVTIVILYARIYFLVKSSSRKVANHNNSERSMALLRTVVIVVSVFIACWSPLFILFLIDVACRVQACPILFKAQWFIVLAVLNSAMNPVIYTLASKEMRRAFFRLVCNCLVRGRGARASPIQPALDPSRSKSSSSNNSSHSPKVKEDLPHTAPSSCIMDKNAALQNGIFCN
# S1P4 antagonist: antagonists of human S1P4 receptor. O95977. S1P4-expressing cells, antagonist mode, reporter read-out. inhibition, % at 4.98 µM. 220,000 compounds, 0.26% hits; in the data active = inhibition above about 29%;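 note: 0% = wells stimulated with agonist and 100% = vehicle wells without agonist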
# MDM2 E3 inh: blocks human Mdm2 ubiquitin ligase activity | Q00987 | cell-based MDM2 ubiquitination luciferase reporter, 2 h; 0 = plate control, 100 = twice control, blank-subtracted | signal enhancement, % at 5 µM | 210,000 compounds, 0.11% hits;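 active = signal enhancement of 30% or more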;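 note: luminescence tracks abundance of the self-degrading MDM2-luciferase fusion protein; higher signal means inhibition of MDM2 E3 ligase activity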
#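 Buffer or medium: Cells held in DMEM | Assay system: Stable mammalian line carrying autodegrading MDM2–luciferase fusion reporter | Quantity: 2000 cells/well | Times: 4 h settle plus 2 h compound, 37 °C | Doses: One concentration, 5 µM, with 0.2% DMSO | Technique: Luminescence with SteadyLite reagent, 15 min at room temperature | Benchmarks: Plate controls and plate blanks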
# L major viab: inhibitors of Leishmania major promastigote growth; AID 1063; 200,000 compounds, 9% hits; inhibition, % at 10 µM; Leishmania major promastigotes, resazurin fluorescence viability; in the data active = inhibition above about 50%;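 note: promastigotes grown with compound for 44 hours at 28 °C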
# S1P4 agonist: activates the human S1P4 receptor | O95977 | activation, % at 4.98 µM | 220,000 compounds, 0.35% hits | S1P4-expressing cell line, agonist reporter assay; in the data active = activation above about 11%;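 note: 0% = DMSO vehicle and 100% = reference agonist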
# Starred values were filed as active, the others as inactive; nt = no result given. The full list was thinned out, with hits kept by preference.
SMILES,S1P3 antagonist,S1P4 antagonist,MDM2 E3 inh,L major viab,S1P4 agonist
CN(C)c1ccc(C2CC(c3ccccc3)=Nc3nc(-c4ccccc4)cn32)cc1 (stereo not given),17,-8,9,91*,2
CCn1c(/C=C2/C(=O)N(C)c3ccccc32)nc2ccccc2c1=O,nt,1,-15,31,1
COCCn1c(Cc2ccccc2)nnc1SCc1ccc([N+](=O)[O-])cc1,5,2,-13,51*,1
COC(=O)C1=C(C)N=C2SC(C#N)=C(N)N2C1c1ccc(OCc2ccccc2)cc1 (stereo not given),nt,9,-7,98*,0
CC(=O)/C=C/c1ccc2ccccc2n1,nt,21,-8,100*,-1
COCC(=O)Nc1ccc(Nc2ccccc2)cc1,-16,-13,-4,40,-2
CC(NC(=O)Nc1ccccc1)C(c1ccccc1)N1CCOCC1 (stereo not given),-11,-23,6,52*,-1
O=C(CSc1nnc(NC(=O)C2CC2)s1)NCc1ccco1,-6,-11,-15,59*,1
COc1ccc(-c2nc(=S)c3c([nH]2)Oc2ccc(C)cc2C3)cc1O,-5,-34,-4,97*,1
CCOC(=O)c1c(NC(=S)Nc2ccccc2)sc2c1CCN(CCc1ccccc1)C2,nt,-3,-26,79*,0
Cc1ccc(C)c(NS(=O)(=O)c2c(C)ccc3nsnc23)c1,8,-7,nt,24,0
CCN1CCN(c2cc(C)c3cc(NC(=S)N4CCN(c5ccc(F)cc5)CC4)ccc3n2)CC1,-2,-32,-11,38,1
CCOc1ccc(NC(=O)CCN2CCN(S(=O)(=O)c3cc(Cl)ccc3OC)CC2)cc1,-19,2,-14,99*,-1
O=C(OCC(=O)N1CCc2ccccc21)c1ccccc1,-11,9,-16,-5,1
O=C(O)CCCNc1ccc(S(=O)(=O)N2CCCCC2)cc1,9,-4,nt,-2,0
COc1ccc2c(C)nc(Nc3nc(-c4ccccc4)cc(=O)[nH]3)nc2c1,9,3,-76,nt,0
Cc1nn(-c2ccccc2)c(=S)c2ccccc12,-5,-6,6,71*,0
COCCn1c(C)cc(C(=O)CSc2nc(C)nc3sc4c(c23)CCC4)c1C,-44,-30,nt,-2,-2
COc1ccc(-n2nc(C#N)c(Cl)cc2=O)cc1,-2,30*,6,99*,-5
CC(=O)N(C)c1ccc(NC(=O)c2cnn(C)c2)cc1,nt,-14,-12,-1,-2
CC(CCc1ccccc1)NC(=O)CCNC(=O)Cn1ccc2ccccc2c1=O (stereo not given),2,3,10,-5,0
CNC(=O)NC(=O)C(C)OC(=O)CCCSc1nc2ccccc2s1 (stereo not given),-7,3,0,65*,0
Cc1cccc2nc(CSc3nc4ccccc4o3)cn12,-4,6,-2,64*,0
Cc1cc(N2CCC(C)CC2)nc(NCc2ccccc2)n1,-10,17,-11,86*,0
OC(CNCC1CCCO1)Cn1c2ccccc2c2ccccc21 (stereo not given),6,-1,-18,25,0
SMILES,S1P3 antagonist,S1P4 antagonist,MDM2 E3 inh,L major viab,S1P4 agonist
COc1cc(N(C(=O)Cc2cccs2)C(C(=O)NC2CCCCC2)c2ccc(C)cc2)ccc1-n1cnnn1 (stereo not given),4,-16,-21,63*,-1
COc1ccc(/C=N/n2c(N)c(S(=O)(=O)c3cccs3)c3nc4ccccc4nc32)cc1OC,nt,-8,-2,62*,1
CC1CCN(CCOc2ccc(Cl)c(Cl)c2)CC1,-5,-9,-4,88*,2
COCCn1c(=NC(=O)c2ccc3c(c2)OCO3)c(C#N)cc2c(=O)n3cccc(C)c3nc21,-36,-3,1,36,0
CC1CN(Cc2ccc(Cl)cc2Cl)CC(C)O1 (stereo not given),nt,-5,-7,-6,0
COc1ccc(CCN2C(=O)CC(NNC(=O)c3ccc(F)cc3)C2=O)cc1OC (stereo not given),-11,-38,-8,3,2
O=Nc1c(O)n(Cc2cccc(C(F)(F)F)c2)c2ccccc12,8,-15,-13,26,2
CCC1ON(c2ccccc2)C2c3nc4ccccc4n3CC12 (stereo not given),nt,nt,8,nt,nt
Cc1ccc(-c2nnn(CC(=O)N(c3ccccc3)C(C(=O)NCC3CCCO3)c3ccc(Cl)cc3)n2)cc1 (stereo not given),nt,-16,-17,14,-1
CCN1CCN(c2cc(C)c3cc(NC(=O)c4cccnc4Cl)ccc3n2)CC1,nt,-8,-10,99*,1
CCCCNC(=O)Nc1nc2ccc(CC)cc2s1,4,0,-16,1,0
